From ChEMBL document CHEMBL1148732, “New 2-arylpyrazolo[3,4-c]quinoline derivatives as potent and selective human A3 adenosine receptor antagonists. Synthesis, pharmacological evaluation, and ligand-receptor modeling studies” (J Med Chem, 2007)
pEC50, pKi: −log10 of the molar value.

Tests used:
[1] = molecular target: T1, Adenosine receptor A1 (Homo sapiens) (UniProt P30542); assay: Displacement of [3H]DPCPX from human adenosine A1 receptor expressed in CHO cells at 10 uM; assay type: cell-based
T1 sequence (whole entry): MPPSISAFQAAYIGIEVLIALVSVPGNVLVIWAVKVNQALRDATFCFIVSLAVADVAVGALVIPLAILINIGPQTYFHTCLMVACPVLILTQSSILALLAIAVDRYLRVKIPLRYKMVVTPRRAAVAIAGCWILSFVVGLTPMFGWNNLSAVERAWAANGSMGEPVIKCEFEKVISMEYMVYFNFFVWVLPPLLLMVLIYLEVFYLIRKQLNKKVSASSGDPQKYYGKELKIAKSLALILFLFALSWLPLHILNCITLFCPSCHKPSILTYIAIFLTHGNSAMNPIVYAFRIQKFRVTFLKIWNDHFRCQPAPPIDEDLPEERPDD

[2] = molecular target: T2, Adenosine receptor A2a (Homo sapiens, UniProt P29274); assay: Displacement of [3H]NECA from human adenosine A2A receptor expressed in CHO cells at 10 uM; assay type: cell-based
[3] = molecular target: T3, Adenosine receptor A1 (Homo sapiens, UniProt P30542); assay: Displacement of [3H]DPCPX from human adenosine A1 receptor expressed in CHO cells; assay type: cell-based
T3 sequence (P30542 whole entry): T1 sequence (whole entry)
How it was run: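 Five concentrations in triplicate. IC50 by nonlinear regression, converted to Ki with Cheng-Prusoff. Means ± SEM of four assays.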

[4] = molecular target: T4, Adenosine receptor A3 (Homo sapiens, UniProt P0DMS8); assay: Displacement of [125I]AB-MECA from human adenosine A3 receptor expressed in CHO cells; assay type: cell-based
T4 sequence (P0DMS8 whole entry): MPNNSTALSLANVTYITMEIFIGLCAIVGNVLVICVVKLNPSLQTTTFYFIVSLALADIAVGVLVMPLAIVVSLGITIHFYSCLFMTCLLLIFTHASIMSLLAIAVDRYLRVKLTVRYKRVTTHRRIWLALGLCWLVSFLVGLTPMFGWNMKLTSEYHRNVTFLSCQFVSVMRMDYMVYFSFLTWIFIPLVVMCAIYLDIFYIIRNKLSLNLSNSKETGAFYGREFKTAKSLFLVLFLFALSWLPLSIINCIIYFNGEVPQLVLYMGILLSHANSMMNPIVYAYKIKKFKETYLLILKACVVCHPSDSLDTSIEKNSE
How it was run: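 Five displacer concentrations, each in triplicate. IC50 by nonlinear regression, converted to Ki with Cheng-Prusoff. Means ± SEM of four separate assays.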

[5] = molecular target: T2, Adenosine receptor A2a; assay: Displacement of [3H]NECA from human adenosine A2A receptor expressed in CHO cells; assay type: cell-based
[6] = molecular target: T5, Adenosine receptor A3 (Rattus norvegicus) (UniProt P28647); assay: Displacement of [3H](R)-PIA from Wistar rat adenosine A3 receptor at 1 uM
T5 sequence (whole entry): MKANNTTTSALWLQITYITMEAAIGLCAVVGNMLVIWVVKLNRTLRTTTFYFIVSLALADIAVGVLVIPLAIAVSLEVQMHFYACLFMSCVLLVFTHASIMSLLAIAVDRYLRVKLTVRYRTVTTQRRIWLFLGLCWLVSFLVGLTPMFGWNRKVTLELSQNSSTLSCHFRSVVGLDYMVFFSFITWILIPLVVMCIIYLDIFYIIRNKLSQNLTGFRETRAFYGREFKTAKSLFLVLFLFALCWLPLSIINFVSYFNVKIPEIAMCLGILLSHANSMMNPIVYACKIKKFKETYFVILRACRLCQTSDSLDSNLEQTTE
How it was run: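 Rat testis membranes (0.1-0.2 mg protein) incubated with 4 nM [3H]-(R)-PIA and 150 nM DPCPX to block A1 sites. Buffer: 50 mM Tris/HCl pH 7.4, 1 mM EDTA, 10 mM MgCl2. Nonspecific binding defined with 15 µM (R)-PIA. Separation by filtration and scintillation counting. Result is % displacement at 1 µM.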

[7] = molecular target: Adenosine receptor A2a (Rattus norvegicus) (UniProt P30543); assay: Displacement of [3H]CGS 21680 from Wistar rat adenosine A2A receptor at 10 uM
[8] = molecular target: T6, Adenosine receptor A1 (Rattus norvegicus) (UniProt P25099); assay: Displacement of [3H]DPCPX from Wistar rat adenosine A1 receptor at 10 uM
T6 sequence (whole entry): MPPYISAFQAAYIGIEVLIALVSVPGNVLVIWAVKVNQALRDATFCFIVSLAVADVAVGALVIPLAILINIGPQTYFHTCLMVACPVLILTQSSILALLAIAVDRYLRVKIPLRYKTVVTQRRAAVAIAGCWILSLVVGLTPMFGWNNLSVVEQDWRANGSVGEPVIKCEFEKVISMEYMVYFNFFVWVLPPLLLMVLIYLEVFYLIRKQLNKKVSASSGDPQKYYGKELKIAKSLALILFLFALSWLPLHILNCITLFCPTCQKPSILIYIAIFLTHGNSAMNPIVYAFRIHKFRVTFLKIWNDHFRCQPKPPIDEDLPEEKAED
How it was run: (§1)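 Male Wistar rat cortex membranes (40-50 µg protein) incubated 180 min at 25 °C with 0.2-0.5 nM [3H]DPCPX. Buffer: 50 mM Tris/HCl, 2 mM MgCl2, pH 7.7. Run in triplicate. Nonspecific binding defined with 20 µM R-PIA. GF/C filtration; KD 0.51 nM.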

[9] = molecular target: T4, Adenosine receptor A3; assay: Antagonist activity at human adenosine A3 receptor expressed in CHO cells assessed as inhibition of NECA-induced cAMP accumulation; assay type: functional, cell-based
How it was run: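 CHO cells stably expressing hA3 were plated and used after 48 h. They were preincubated 15 min at 37 °C with Ro 20-1724 (20 µM) and adenosine deaminase (1 U/mL). Compounds at several concentrations were then added with 100 nM NECA and 10 µM forskolin for 15 min at 37 °C. Lysis in 0.4 N HCl. cAMP was measured by competitive binding against [3H]cAMP (2 nM) with adrenal binding protein, 150 min at 4 °C. EC50 from sigmoid nonlinear regression.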

[10] = molecular target: T5, Adenosine receptor A3 (Rattus norvegicus); assay: Antagonist activity at adenosine A3 receptor in Wistar rat hippocampal slices by prevention of glucose deprivation-induced synaptic impairment assessed as synaptic recovery at 100 nM; assay type: functional, tissue-based; parameters: scale not given: the % may be the effect or the level left; conditions: Hippocampus
How it was run: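 Male Wistar rat hippocampal slices (400 µm) superfused with oxygenated aCSF at 30-32 °C and 2 mL/min. CA1 fepsps were evoked from stratum radiatum. OGD was 7 min of glucose-free aCSF gassed with 95% N2-5% CO2. Antagonist (100 nM) was given from 10 min before until 5 min after OGD. Readout: fepsp amplitude at 15 min reperfusion as % of the 5-min pre-OGD baseline; n=5, one-way ANOVA with Newman-Keuls.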

[11] = molecular target: T7, Adenosine receptor A1 (Rattus norvegicus, UniProt P25099); assay: Displacement of [3H]DPCPX from Wistar rat adenosine A1 receptor; how it was run: as §1
T7 sequence (P25099 whole entry): T6 sequence (whole entry)

[12] = molecular target: T8, Adenosine receptor A3 (Homo sapiens) (UniProt P0DMS8); assay: Displacement of [125I]AB-MECA from human adenosine A3 receptor expressed in CHO cells at 1 uM; assay type: cell-based
T8 sequence (whole entry): T4 sequence (P0DMS8 whole entry)

T2 sequence (P29274 whole entry): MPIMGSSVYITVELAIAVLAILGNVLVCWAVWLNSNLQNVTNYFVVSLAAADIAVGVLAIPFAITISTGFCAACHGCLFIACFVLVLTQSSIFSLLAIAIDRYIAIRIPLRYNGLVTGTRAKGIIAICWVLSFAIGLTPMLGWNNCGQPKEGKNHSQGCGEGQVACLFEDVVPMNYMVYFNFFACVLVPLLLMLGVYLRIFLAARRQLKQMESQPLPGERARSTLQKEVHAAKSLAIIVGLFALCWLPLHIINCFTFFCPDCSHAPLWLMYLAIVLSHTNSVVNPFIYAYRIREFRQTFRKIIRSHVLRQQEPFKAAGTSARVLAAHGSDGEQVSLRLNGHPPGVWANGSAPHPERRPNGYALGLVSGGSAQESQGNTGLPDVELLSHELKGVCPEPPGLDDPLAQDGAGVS
Sequence of Adenosine receptor A2a (Rattus norvegicus) (P30543 whole entry): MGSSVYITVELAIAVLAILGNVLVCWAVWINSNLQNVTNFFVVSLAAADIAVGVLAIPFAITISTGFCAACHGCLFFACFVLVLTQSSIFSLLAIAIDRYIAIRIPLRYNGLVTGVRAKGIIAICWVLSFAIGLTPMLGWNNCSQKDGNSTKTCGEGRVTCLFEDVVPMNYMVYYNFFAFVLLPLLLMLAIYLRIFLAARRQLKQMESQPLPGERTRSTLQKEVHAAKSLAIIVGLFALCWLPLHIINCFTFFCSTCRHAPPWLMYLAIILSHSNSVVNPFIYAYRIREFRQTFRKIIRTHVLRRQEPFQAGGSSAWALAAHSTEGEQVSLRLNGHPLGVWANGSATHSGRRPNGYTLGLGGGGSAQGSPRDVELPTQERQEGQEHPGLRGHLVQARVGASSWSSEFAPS

| SMILES | Activity [1] [%] | Activity [2] [%] | pKi [3] | pKi [4] | also measured |
| --- | --- | --- | --- | --- | --- |
| O=C(Nc1nc2ccccc2c2cn(-c3ccccc3)nc12)c1ccccc1 | 0 | 9 | – | – | – |
| Nc1nc2ccccc2c2cn(-c3ccccc3)nc12 | – | – | 6.18 | – | – |
| COc1ccc(-n2cc3c(n2)c(NC(=O)C(c2ccccc2)c2ccccc2)nc2ccccc23)cc1 | 47 | 0 | – | 8.05 | – |
| COc1ccc(-n2cc3c(n2)c(NC(=O)c2ccccc2)nc2ccccc23)cc1 | – | 39 | 6.60 | 8.47 | – |
| O=C(Cc1ccccc1)Nc1nc2ccccc2c2cn(-c3ccccc3)nc12 | 5 | 15 | – | – | – |
| CC(=O)Nc1nc2ccccc2c2cn(-c3ccc(C)cc3)nc12 | – | – | 6.34 | 6.91 | pKi [5]: 5.82 |
| O=c1[nH]c2ccccc2c2cn(-c3ccc([N+](=O)[O-])cc3)nc12 | – | 0 | 6.45 | 7.07 | – |
| Cc1ccc(-n2cc3c(n2)c(=O)[nH]c2ccccc23)cc1 | – | 44 | 7.54 | – | – |
| COc1ccc(-n2cc3c(n2)c(NC(=O)Cc2ccccc2)nc2ccccc23)cc1 | – | 51 | 6.70 | 8.35 | – |
| COc1cccc(-n2cc3c(n2)c(=O)[nH]c2ccccc23)c1 | – | 52 | 7.85 | 8.14 | – |
| Cc1cccc(-n2cc3c(n2)c(N)nc2ccccc23)c1 | – | – | 7.68 | – | pKi [5]: 6.64 |
| O=C(c1ccccc1)N(C(=O)c1ccccc1)c1nc2ccccc2c2cn(-c3ccccc3)nc12 | 0 | 0 | – | 8.21 | – |
| COc1ccc(-n2cc3c(n2)c(N(C(=O)c2ccccc2)C(=O)c2ccccc2)nc2ccccc23)cc1 | 25 | 7 | – | 7.76 | Activity [6]: 28%; Activity [7]: 2%; Activity [8]: 11%; pEC50 [9]: 7.95; Activity [10]: 84% |
| Cc1ccc(-n2cc3c(n2)c(NC(=O)Cc2ccccc2)nc2ccccc23)cc1 | 55 | 21 | – | 8.25 | – |
| O=c1[nH]c2ccccc2c2cn(-c3ccccc3)nc12 | – | 43 | 6.69 | – | – |
| Cc1ccc(-n2cc3c(n2)c(NC(=O)C(c2ccccc2)c2ccccc2)nc2ccccc23)cc1 | 32 | 3 | – | 7.94 | – |
| Cc1cccc(-n2cc3c(n2)c(=O)[nH]c2ccccc23)c1 | – | 46 | 7.92 | – | – |
| Cc1ccc(-n2cc3c(n2)c(NC(=O)NCc2ccccc2)nc2ccccc23)cc1 | 5 | 39 | – | 6.59 | – |

| SMILES | Activity [1] [%] | Activity [2] [%] | pKi [3] | pKi [4] | also measured |
| --- | --- | --- | --- | --- | --- |
| Cc1ccc(-n2cc3c(n2)c(NC(=O)c2ccccc2)nc2ccccc23)cc1 | – | 26 | 6.20 | 8.36 | – |
| O=C(Nc1nc2ccccc2c2cn(-c3ccccc3)nc12)C(c1ccccc1)c1ccccc1 | 0 | 21 | – | 8.05 | Activity [6]: 30%; Activity [7]: 26%; pEC50 [9]: 8.42; pKi [11]: 5.83; Activity [10]: 47% |
| COc1cccc(-n2cc3c(n2)c(N)nc2ccccc23)c1 | – | – | 7.49 | 6.64 | pKi [5]: 6.31 |
| O=C(NCc1ccccc1)Nc1nc2ccccc2c2cn(-c3ccccc3)nc12 | 0 | 3 | – | – | – |
| Cc1ccc(-n2cc3c(n2)c(N)nc2ccccc23)cc1 | – | – | 7.35 | – | pKi [5]: 6.48 |
| COc1ccc(-n2cc3c(n2)c(NC(C)=O)nc2ccccc23)cc1 | – | 0 | 5.54 | 6.99 | – |
| Cc1cccc(-n2cc3c(n2)c(NC(=O)c2ccccc2)nc2ccccc23)c1 | – | – | 7.24 | 8.37 | pKi [5]: 5.54 |
| Cc1cccc(-n2cc3c(n2)c(NC(=O)C(c2ccccc2)c2ccccc2)nc2ccccc23)c1 | – | 4 | 6.25 | 7.85 | – |
| CC(=O)Nc1nc2ccccc2c2cn(-c3cccc(C)c3)nc12 | – | 10 | 6.69 | 7.51 | – |
| COc1ccc(-n2cc3c(n2)c(NC(=O)NCc2ccccc2)nc2ccccc23)cc1 | 43 | 0 | – | – | Activity [12]: 40% |
| Cc1cccc(-n2cc3c(n2)c(NC(=O)Cc2ccccc2)nc2ccccc23)c1 | – | 24 | 7.22 | 8.41 | – |
| O=c1[nH]c2ccccc2c2cn(Cc3ccccc3)nc12 | 8 | 32 | – | 7.13 | – |
| CC(=O)Nc1nc2ccccc2c2cn(-c3ccccc3)nc12 | 0 | 3 | – | – | – |
| Cc1cccc(-n2cc3c(n2)c(N(C(=O)c2ccccc2)C(=O)c2ccccc2)nc2ccccc23)c1 | 42 | 20 | – | 7.63 | – |
| COc1ccc(-n2cc3c(n2)c(=O)[nH]c2ccccc23)cc1 | – | 25 | 6.75 | – | – |
| Cc1cccc(-n2cc3c(n2)c(NC(=O)NCc2ccccc2)nc2ccccc23)c1 | – | 20 | 5.17 | 8.47 | – |
| Cc1ccc(-n2cc3c(n2)c(N(C(=O)c2ccccc2)C(=O)c2ccccc2)nc2ccccc23)cc1 | 32 | 0 | – | 7.52 | – |
| COc1ccc(-n2cc3c(n2)c(N)nc2ccccc23)cc1 | – | – | 7.40 | – | – |
